ChEMBL document CHEMBL1158351, “Studies on chemical structure modification and biology of a natural product, gambogic acid (I): Synthesis and biological evaluation of oxidized analogues of gambogic acid” (Eur J Med Chem, 2009)
Activity calls are given as the source filed them. The rule behind the calls is not given here.

Assays:
[1] = test system: BGC-823; assay: Cytotoxicity against human BGC823 cells after 48 hrs by MTT assay; format: functional, cell-based; settings: BGC-823, 48 h
How it was run: (§1)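 Cells in RPMI-1640 with 10% heat-inactivated calf serum, penicillin/streptomycin, 5% CO2, 37 °C. Seeded at 5×10³ per well and exposed to six concentrations of 0.01–1000 for 48 h. Then 0.5% MTT for 4 h at 37 °C, formazan dissolved in DMSO, absorbance read at 570 nm. Inhibition calculated as (1 − treated/control absorbance)×100. IC50 is the concentration giving 50% inhibition; mean ± SD of three observations.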

[2] = test system: HT-29; assay: Cytotoxicity against human HT-29 cells after 48 hrs by MTT assay; format: functional, cell-based; settings: HT-29, 48 h; how it was run: as §1
[3] = test system: A549; assay: Cytotoxicity against human A549 cells after 48 hrs by MTT assay; format: functional, cell-based; settings: A549, 48 h; how it was run: as §1
[4] = test system: SK-OV-3; assay: Cytotoxicity against human SKOV3 cells after 48 hrs by MTT assay; format: functional, cell-based; settings: SK-OV-3, 48 h; how it was run: as §1
[5] = test system: Bel-7402; assay: Cytotoxicity against human Bel7402 cells after 48 hrs by MTT assay; format: functional, cell-based; settings: Bel-7402, 48 h; how it was run: as §1
[6] = test system: HepG2; assay: Induction of early apoptosis in human HepG2 cells assessed as presence of congregated chromatin and nucleolus pyknosis at 1 uM after 18 hrs using AOEB staining by fluorescence microscopy; format: functional, cell-based
How it was run: (§2)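 HepG2 cells treated for 18 h, fixed in 4% paraformaldehyde for 20 min, and permeabilized in 0.1% Triton for 20 min. Stained with acridine orange/ethidium bromide in PBS for 5 min. Viewed by fluorescence microscopy at 490 nm excitation. Green AO with condensed chromatin scored as early apoptotic; uniform red EB scored as dead.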

[7] = test system: HepG2; assay: Induction of apoptosis in human HepG2 cells assessed as decrease in Bcl-2 protein expression at 1 uM after 20 hrs by SDS-PAGE; format: functional, cell-based
How it was run: (§3)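 HepG2 cells treated for 20 h, then lysed in Tris-Cl pH 6.8 buffer with 4% SDS, 20% glycerol, 200 mM β-mercaptoethanol, PMSF and aprotinin. Protein measured by Bradford at 595 nm and resolved on 10% SDS-PAGE, then transferred to PVDF membrane. Probed overnight at 4 °C with anti-Bcl-2, anti-Bax and anti-actin primaries, then 1 h with IRDye800 secondaries. Bcl-2/Bax ratio derived from band quantitation.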

[8] = test system: HepG2; assay: Induction of apoptosis in human HepG2 cells assessed viable cells at 6 uM after 20 hrs using FITC-conjugated annexin V and propidium iodide staining by FACS analysis; format: functional
How it was run: (§4)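 HepG2 cells in flasks treated for 20 h, then 1×10⁶ cells harvested, washed and resuspended in PBS. Stained with FITC-Annexin V and PI kit per kit instructions and analysed by flow cytometry. Quadrants: Annexin−/PI− viable, Annexin+/PI− early apoptotic, upper right necrotic/late apoptotic.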

[9] = test system: HepG2; assay: Induction of apoptosis in human HepG2 cells assessed early apoptotic cells at 6 uM after 20 hrs using FITC-conjugated annexin V and propidium iodide staining by FACS analysis; format: functional; how it was run: as §4
[10] = test system: HepG2; assay: Induction of apoptosis in human HepG2 cells assessed as ratio of Bcl-2 to Bax protein expression at 2 uM after 20 hrs by SDS-PAGE; format: functional; how it was run: as §3
[11] = test system: HepG2; assay: Induction of apoptosis in human HepG2 cells assessed late apoptotic cells at 2 uM after 20 hrs using FITC-conjugated annexin V and propidium iodide staining by FACS analysis; format: functional; how it was run: as §4
[12] = test system: HepG2; assay: Induction of early apoptosis in human HepG2 cells assessed as presence of congregated chromatin and nucleolus pyknosis at 2 uM after 18 hrs using AOEB staining by fluorescence microscopy; format: functional, cell-based; how it was run: as §2
[13] = test system: HepG2; assay: Induction of apoptosis in human HepG2 cells assessed as ratio of Bcl-2 to Bax protein expression at 6 uM after 20 hrs by SDS-PAGE; format: functional; how it was run: as §3
[14] = test system: HepG2; assay: Induction of apoptosis in human HepG2 cells assessed early apoptotic cells at 1 uM after 20 hrs using FITC-conjugated annexin V and propidium iodide staining by FACS analysis; format: functional; how it was run: as §4
[15] = test system: HepG2; assay: Induction of apoptosis in human HepG2 cells assessed nonviable necrotic cells at 1 uM after 20 hrs using FITC-conjugated annexin V and propidium iodide staining by FACS analysis; format: functional; how it was run: as §4
[16] = test system: HepG2; assay: Induction of apoptosis in human HepG2 cells assessed as morphological changes at 1 uM after 20 hrs using DAPI staining by fluorescence microscopy; format: functional, cell-based
How it was run: (§5)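 Mid-log HepG2 cultures in RPMI-1640 treated for 20 h, then morphology checked by inverted light microscopy. Floating and attached cells collected with EDTA/trypsin, fixed in ice-cold 4% paraformaldehyde for 20 min, and permeabilized with 0.3% Triton X-100. Stained with DAPI and viewed by fluorescence microscopy at 340 nm excitation.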

[17] = test system: HepG2; assay: Induction of apoptosis in human HepG2 cells assessed as inhibition of cell viability after 24 hrs by MTT assay; format: functional, cell-based
How it was run: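 Medium then removed and MTT added; after 4 h the supernatant was discarded and DMSO added. Absorbance read at 570 nm. Mean ± SD, n = 3; IC50 calculated from the concentration–response.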

[18] = test system: HepG2; assay: Induction of early apoptosis in human HepG2 cells assessed as presence of congregated chromatin and nucleolus pyknosis at 3 uM after 18 hrs using AOEB staining by fluorescence microscopy; format: functional, cell-based; how it was run: as §2
[19] = test system: HepG2; assay: Induction of apoptosis in human HepG2 cells assessed as decrease in Bcl-2 protein expression at 2 uM after 20 hrs by SDS-PAGE; format: functional, cell-based; how it was run: as §3
[20] = test system: HepG2; assay: Induction of apoptosis in human HepG2 cells assessed as ratio of Bcl-2 to Bax protein expression at 1 uM after 20 hrs by SDS-PAGE; format: functional; how it was run: as §3
[21] = test system: HepG2; assay: Induction of apoptosis in human HepG2 cells assessed as decrease in Bcl-2 protein expression at 6 uM after 20 hrs by SDS-PAGE; format: functional, cell-based; how it was run: as §3
[22] = test system: HepG2; assay: Induction of apoptosis in human HepG2 cells assessed early apoptotic cells at 2 uM after 20 hrs using FITC-conjugated annexin V and propidium iodide staining by FACS analysis; format: functional; how it was run: as §4
[23] = test system: HepG2; assay: Induction of apoptosis in human HepG2 cells assessed viable cells at 2 uM after 20 hrs using FITC-conjugated annexin V and propidium iodide staining by FACS analysis; format: functional; how it was run: as §4
[24] = test system: HepG2; assay: Induction of apoptosis in human HepG2 cells assessed late apoptotic cells at 6 uM after 20 hrs using FITC-conjugated annexin V and propidium iodide staining by FACS analysis; format: functional; how it was run: as §4
[25] = test system: HepG2; assay: Induction of apoptosis in human HepG2 cells assessed late apoptotic cells at 1 uM after 20 hrs using FITC-conjugated annexin V and propidium iodide staining by FACS analysis; format: functional; how it was run: as §4
[26] = test system: HepG2; assay: Induction of apoptosis in human HepG2 cells assessed viable cells at 1 uM after 20 hrs using FITC-conjugated annexin V and propidium iodide staining by FACS analysis; format: functional; how it was run: as §4
[27] = test system: HepG2; assay: Induction of apoptosis in human HepG2 cells assessed nonviable necrotic cells at 2 uM after 20 hrs using FITC-conjugated annexin V and propidium iodide staining by FACS analysis; format: functional; how it was run: as §4
[28] = test system: HepG2; assay: Induction of apoptosis in human HepG2 cells assessed as morphological changes at 3 uM after 20 hrs using DAPI staining by fluorescence microscopy; format: functional, cell-based; how it was run: as §5
[29] = test system: HepG2; assay: Induction of apoptosis in human HepG2 cells assessed as morphological changes at 2 uM after 20 hrs using DAPI staining by fluorescence microscopy; format: functional, cell-based; how it was run: as §5
[30] = test system: HepG2; assay: Induction of apoptosis in human HepG2 cells assessed nonviable necrotic cells at 6 uM after 20 hrs using FITC-conjugated annexin V and propidium iodide staining by FACS analysis; format: functional; how it was run: as §4

C/C(=C/C[C@@]12OC(C)(C)[C@@H]3C[C@@H](C=C4C(=O)c5c(O)c6c(c(CC7OC7(C)C)c5O[C@]431)O[C@](C)(CCC1OC1(C)C)C=C6)C2=O)C(=O)O (stereo partly specified)
IC50 [1]: 4.38 µM
IC50 [2]: 2.08 µM
IC50 [3]: 1.56 µM
IC50 [4]: 0.76 µM
IC50 [5]: 3.73 µM

CC(C)=CCC[C@]1(C)C=Cc2c(O)c3c(c(CC=C(C)C)c2O1)O[C@]12[C@H]4C[C@H](C(=O)[C@]1(C/C=C(/C)C(=O)O)OC4(C)C)C(O)C2(O)C3=O (stereo partly specified)
IC50 [1]: 29.9 µM
IC50 [2]: 34.7 µM
IC50 [3]: 74.2 µM
IC50 [4]: 6 µM
IC50 [5]: 33.1 µM

C/C(=C/C[C@@]12OC(C)(C)[C@@H]3C[C@@H](C=C4C(=O)c5c(O)c6c(c(C/C=C(\C)CO)c5O[C@]431)O[C@](C)(CC/C=C(\C)C=O)C=C6)C2=O)C(=O)O
IC50 [1]: 6.75 µM
IC50 [2]: 2.08 µM
IC50 [3]: 20.5 µM
IC50 [4]: 1.84 µM
IC50 [5]: 15 µM

CC(C)=CCC[C@]1(C)C=Cc2c(O)c3c(c(CC=C(C)C)c2O1)O[C@]12C(=C[C@@H]4C[C@H]1C(C)(C)O[C@@]2(C/C=C(/C)C(=O)O)C4=O)C3=O [GAMBOGIC ACID]
IC50 [1]: 4.51 µM
IC50 [2]: 5.61 µM
IC50 [3]: 5.81 µM
IC50 [4]: 3.06 µM
IC50 [5]: 3.31 µM

COC(=O)/C(C)=C\C[C@@]12OC(C)(C)[C@@H]3C[C@@H](C=C4C(=O)c5c(OC)c6c(c(CC=C(C)C)c5O[C@]431)O[C@](C)(CC[C@@H](O)C(C)(C)O)C=C6)C2=O
IC50 [1]: > 100 µM
IC50 [2]: > 100 µM
IC50 [3]: > 100 µM
IC50 [4]: > 100 µM
IC50 [5]: > 100 µM

COC(=O)/C(C)=C\C[C@@]12OC(C)(C)[C@@H]3C[C@@H](C=C4C(=O)c5c(OC)c6c(c(CC=C(C)C)c5O[C@]431)O[C@](C)(CC/C=C(\C)CO)C=C6)C2=O
Activity [6]: Active
Activity [7]: Active
Activity [8]: 72.7%
IC50 [1]: 0.84 µM
Activity [9]: 12.9%
IC50 [2]: 0.89 µM
Ratio [10]: 0.478
Activity [11]: 2.5%
Activity [12]: Active
Ratio [13]: 0.251
IC50 [3]: 4.38 µM
Activity [14]: 4%
Activity [15]: 0.2%
Activity [16]: Active
Activity [17]: Dose-dependent effect
IC50 ([17]; HepG2, 24 h): 2.35 µM
Activity [18]: Active
Activity [19]: Active
Ratio [20]: 0.476
Activity [21]: Active
Activity [22]: 5%
Activity [23]: 92.3%
IC50 [4]: 1.28 µM
Activity [24]: 13.5%
Activity [25]: 3.5%
Activity [26]: 92.3%
Activity [27]: 0.2%
IC50 [5]: 0.96 µM
Activity [28]: Active
Activity [29]: Active
Activity [30]: 0.9%

CC(C)=CCC[C@]1(C)C=Cc2c(O)c3c(c(C/C=C(\C)CO)c2O1)O[C@]12C(=C[C@@H]4C[C@H]1C(C)(C)O[C@@]2(C/C=C(/C)C(=O)O)C4=O)C3=O
IC50 [1]: 4.89 µM
IC50 [2]: 2.66 µM
IC50 [3]: 5.87 µM
IC50 [4]: 1.61 µM
IC50 [5]: 4.01 µM

COC(=O)/C(C)=C\C[C@@]12OC(C)(C)[C@@H]3C[C@@H](C=C4C(=O)c5c(OC)c6c(c(CC=C(C)C)c5O[C@]431)O[C@](C)(CCC1OC1(C)C)C=C6)C2=O (stereo partly specified)
IC50 [1]: 0.75 µM
IC50 [2]: 2.19 µM
IC50 [3]: 1.48 µM
IC50 [4]: 0.64 µM
IC50 [5]: 1.4 µM

COC(=O)/C(C)=C\C[C@@]12OC(C)(C)[C@@H]3C[C@@H](C=C4C(=O)c5c(OC)c6c(c(CC7OC7(C)C)c5O[C@]431)O[C@](C)(CCC1OC1(C)C)C=C6)C2=O (stereo partly specified)
IC50 [1]: 3.21 µM
IC50 [2]: 1.86 µM
IC50 [3]: 3.61 µM
IC50 [4]: 1.8 µM
IC50 [5]: 1.66 µM

COC(=O)/C(C)=C\C[C@@]12OC(C)(C)[C@@H]3C[C@@H](C=C4C(=O)c5c(OC)c6c(c(CC=C(C)C)c5O[C@]431)O[C@](C)(CC/C=C(\C)COC(C)=O)C=C6)C2=O
IC50 [1]: 1.42 µM
IC50 [2]: 2.41 µM
IC50 [3]: 5.25 µM
IC50 [4]: 15.8 µM
IC50 [5]: 3.6 µM

COC(=O)/C(C)=C\C[C@@]12OC(C)(C)[C@@H]3C[C@@H](C=C4C(=O)c5c(OC)c6c(c(CC=C(C)C)c5O[C@]431)O[C@](C)(CC[C@H](O)C(C)(C)O)C=C6)C2=O
IC50 [1]: 3.46 µM
IC50 [2]: 3.75 µM
IC50 [3]: 5.86 µM
IC50 [4]: 3.23 µM
IC50 [5]: 3.65 µM
